Our source for the inhibition, IC50 and CC50 values is ChEMBL document CHEMBL1268915, “Optimization of a series of dipeptides with a P3 threonine residue as non-covalent inhibitors of the chymotrypsin-like activity of the human 20S proteasome” (Bioorg Med Chem Lett, 2010).

The species entered for series [1] is Homo sapiens. Kind of series: Inhibition of human elastase at 100 uM.
A short description of series [2]: Inhibition of chymotrypsin-like activity of human 20s proteasome beta-1 subunit in human erythrocyte assessed as hydrolysis of Ac-WLA-AMC fluorogenic substrate.
The target in series [3] is Procathepsin L (Homo sapiens) (UniProt P07711). The series is described as follows: Inhibition of human cathepsin L at 100uM.
Procathepsin L (Homo sapiens), sequence (P07711 114-333 limits assumed): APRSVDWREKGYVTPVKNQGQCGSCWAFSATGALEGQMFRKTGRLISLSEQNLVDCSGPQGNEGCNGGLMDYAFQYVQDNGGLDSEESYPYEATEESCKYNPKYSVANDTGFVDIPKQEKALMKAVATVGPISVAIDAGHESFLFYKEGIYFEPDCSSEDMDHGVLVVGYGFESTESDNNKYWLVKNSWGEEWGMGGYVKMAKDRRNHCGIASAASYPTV
Series [4] has as its target T1, Coagulation factor XII (Homo sapiens) (UniProt P00748).
T1 sequence (whole entry): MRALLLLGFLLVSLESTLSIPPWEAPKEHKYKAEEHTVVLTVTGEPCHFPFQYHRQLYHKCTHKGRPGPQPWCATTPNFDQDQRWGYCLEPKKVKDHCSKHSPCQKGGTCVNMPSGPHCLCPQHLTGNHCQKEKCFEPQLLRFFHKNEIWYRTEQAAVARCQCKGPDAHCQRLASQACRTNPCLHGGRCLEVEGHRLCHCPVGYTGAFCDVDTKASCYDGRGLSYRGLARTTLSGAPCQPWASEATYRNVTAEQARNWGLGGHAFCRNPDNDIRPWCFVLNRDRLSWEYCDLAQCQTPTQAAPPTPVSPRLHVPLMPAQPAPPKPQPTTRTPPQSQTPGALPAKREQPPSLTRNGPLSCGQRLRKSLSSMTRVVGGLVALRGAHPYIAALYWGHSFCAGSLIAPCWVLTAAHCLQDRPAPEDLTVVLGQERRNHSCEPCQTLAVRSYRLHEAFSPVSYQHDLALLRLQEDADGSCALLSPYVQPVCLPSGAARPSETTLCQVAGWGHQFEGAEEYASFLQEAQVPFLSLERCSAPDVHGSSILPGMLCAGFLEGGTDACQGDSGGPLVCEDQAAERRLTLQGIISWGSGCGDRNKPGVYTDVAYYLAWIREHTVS
The series is described as follows: Inhibition of human coagulation factor beta 12a at 100 uM.

For series [5], the target named is Prothrombin (Homo sapiens) (UniProt P00734). The series is described as follows: Inhibition of human thrombin at 100 uM.
Series [6] concerns the target T2, Calpain-1 catalytic subunit (Homo sapiens) (UniProt P07384).
T2 sequence (whole entry): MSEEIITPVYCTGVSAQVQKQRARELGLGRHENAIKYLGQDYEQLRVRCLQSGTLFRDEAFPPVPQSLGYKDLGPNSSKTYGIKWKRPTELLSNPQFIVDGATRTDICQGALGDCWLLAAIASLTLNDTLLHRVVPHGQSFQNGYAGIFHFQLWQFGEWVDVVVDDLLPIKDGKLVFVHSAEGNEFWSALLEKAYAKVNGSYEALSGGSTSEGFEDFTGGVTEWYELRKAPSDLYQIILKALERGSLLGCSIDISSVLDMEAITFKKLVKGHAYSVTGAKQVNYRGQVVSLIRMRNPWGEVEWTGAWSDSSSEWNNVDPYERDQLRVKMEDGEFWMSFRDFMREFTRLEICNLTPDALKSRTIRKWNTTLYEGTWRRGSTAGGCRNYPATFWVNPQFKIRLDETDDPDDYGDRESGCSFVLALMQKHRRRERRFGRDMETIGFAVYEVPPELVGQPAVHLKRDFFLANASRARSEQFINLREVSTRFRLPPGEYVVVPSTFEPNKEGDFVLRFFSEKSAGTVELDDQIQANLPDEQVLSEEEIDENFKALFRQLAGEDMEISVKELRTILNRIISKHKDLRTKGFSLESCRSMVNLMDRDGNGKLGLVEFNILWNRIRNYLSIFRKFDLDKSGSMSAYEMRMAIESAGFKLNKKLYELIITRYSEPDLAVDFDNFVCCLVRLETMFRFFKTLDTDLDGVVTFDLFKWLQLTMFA
The series is described as follows: Inhibition of human calpain 1 at 100 uM.

The next series deals with Trypsin (Homo sapiens) (UniProt P07477+P07478+P35030). The series is described as follows: Inhibition of human trypsin at 100 uM. Type of series: protein assay.
Series [7] in a line: Cytotoxicity against human Calu6 cells assessed as cellular ATP level after 72 hrs by luminescence-based ATPlite assay. Type of series: cell-based, Calu-6. The following applies: read-out: LC50. A digest of the protocol:
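Calu6 cells, 2000 per well, incubated with compound for 72 h. Viability read as cellular ATP by luminescence (ATPlite). Values are means of at least three independent experiments.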
(In ATP-based viability assays light output follows the ATP content of the culture.)

Series [8] can be described thus: Inhibition of chymotrypsin-like activity of human 20s proteasome beta2 subunit in human erythrocyte assessed as hydrolysis of Ac-WLA-AMC fluorogenic substrate.
In series [9] the target is Tissue-type plasminogen activator (Homo sapiens) (UniProt P00750). Kind of series: Inhibition of tissue plasminogen activator at 100 uM.
Tissue-type plasminogen activator (Homo sapiens), sequence (P00750 36-562 limits assumed): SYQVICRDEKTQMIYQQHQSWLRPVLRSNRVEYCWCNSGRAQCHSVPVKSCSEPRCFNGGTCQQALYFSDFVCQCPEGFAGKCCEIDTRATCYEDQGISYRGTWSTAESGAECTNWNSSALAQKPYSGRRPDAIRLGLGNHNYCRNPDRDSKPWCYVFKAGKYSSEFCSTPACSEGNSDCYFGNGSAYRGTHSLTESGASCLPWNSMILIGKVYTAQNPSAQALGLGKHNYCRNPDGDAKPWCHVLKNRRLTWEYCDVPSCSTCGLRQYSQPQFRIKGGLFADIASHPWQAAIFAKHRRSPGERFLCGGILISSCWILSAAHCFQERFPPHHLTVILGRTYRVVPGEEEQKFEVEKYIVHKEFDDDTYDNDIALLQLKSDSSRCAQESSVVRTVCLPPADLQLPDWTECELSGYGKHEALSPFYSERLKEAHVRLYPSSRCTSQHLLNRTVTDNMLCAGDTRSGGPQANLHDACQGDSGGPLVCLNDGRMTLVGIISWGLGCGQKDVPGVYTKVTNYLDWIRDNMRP
For series [10], the target named is Plasminogen (Homo sapiens) (UniProt P00747). Kind of series: Inhibition of human plasmin at 100 uM.
Plasminogen (Homo sapiens), sequence (P00747 97-580 limits assumed): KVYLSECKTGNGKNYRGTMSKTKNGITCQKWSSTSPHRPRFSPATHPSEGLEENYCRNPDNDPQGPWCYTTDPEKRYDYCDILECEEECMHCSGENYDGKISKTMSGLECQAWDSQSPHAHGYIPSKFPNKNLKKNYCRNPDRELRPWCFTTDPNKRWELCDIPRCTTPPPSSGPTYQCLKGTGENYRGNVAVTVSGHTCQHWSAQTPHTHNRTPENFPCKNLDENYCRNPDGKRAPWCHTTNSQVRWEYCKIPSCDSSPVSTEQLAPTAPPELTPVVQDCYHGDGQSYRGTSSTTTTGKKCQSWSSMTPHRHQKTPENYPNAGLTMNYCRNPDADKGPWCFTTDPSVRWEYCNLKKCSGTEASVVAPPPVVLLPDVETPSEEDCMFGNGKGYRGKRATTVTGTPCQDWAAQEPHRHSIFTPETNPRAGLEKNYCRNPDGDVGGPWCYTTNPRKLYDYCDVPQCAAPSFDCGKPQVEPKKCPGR
Plasminogen (Homo sapiens), sequence (P00747 581-810 limits assumed): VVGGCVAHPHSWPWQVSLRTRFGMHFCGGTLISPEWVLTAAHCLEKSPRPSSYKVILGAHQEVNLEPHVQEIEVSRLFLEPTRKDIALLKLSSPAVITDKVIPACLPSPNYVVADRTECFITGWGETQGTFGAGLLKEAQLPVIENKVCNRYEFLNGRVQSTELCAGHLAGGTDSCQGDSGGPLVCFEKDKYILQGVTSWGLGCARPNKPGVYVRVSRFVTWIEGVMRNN
For the next series, the system named is HEK293. Kind of series: (§1) Inhibition of TNF-alpha-induced NF-kappaB activation in human HEK293 cells after 3 hrs by luciferase reporter gene assay. The class given is cell-based. Also on record: concentration or dose not given beside the values. Conditions: dose or concentration not given here. In a few lines: (§2)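 NF-κB-luciferase reporter in HEK293 cells (10,000 per well). Cells were pre-incubated with compound for 1 h, then stimulated with 10 ng/ml TNF-α for 3 h with compound still present. IC50 and percentage inhibition were reported as means of at least three independent experiments.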
In general terms: Reporter assays use an easily measured gene product as a stand-in for the process of interest.

Series [11] is described as follows: as §1. The class given is cell-based. Conditions: HEK293, 3 h. In a few lines:
as §2

Series [12] concerns the target Cathepsin B (Homo sapiens) (UniProt P07858). Kind of series: Inhibition of human cathepsin B at 100uM.
The species entered for series [13] is Homo sapiens. The series is described as follows: Inhibition of human chymotrypsin at 100 uM.
A short description of series [14]: Inhibition of chymotrypsin-like activity of human 20s proteasome beta5 subunit in human erythrocyte assessed as hydrolysis of Ac-WLA-AMC fluorogenic substrate.

Calls of active or inactive are those of the source. The rule behind the calls is not given here.

For orientation: inhibition means the change of the read-out against control, counted positive when it falls. Usually IC50 stands for the point on the concentration scale where inhibition reaches its midpoint. On to `CCNC(=O)[C@H](CCc1ccccc1)NC(=O)[C@@H](NC(=O)c1ccc(OCc2ccccc2)cc1)[C@@H](C)O`, for which the inhibition entry (in the series filed under Homo sapiens [1]; in [3]; in [4]; in series [5]; in [6]; at Trypsin (Homo sapiens)) was “Active” throughout. Further, the inhibition entry (in [9]; in series [10]; in series [12]; in the series filed under Homo sapiens [13]) was “Active” in each case. In addition, the IC50 in series [2] was more than 20 µM; in series [8], more than 20 µM; in series [11], 2.6 µM; in [14], 0.44 µM. Besides, the CC50 at 72 h in [7] amounted to 5.1 µM. The molecule further showed an inhibition in the series on HEK293 of 98%.

For `COC[C@H](NC(=O)Cc1cccc(OCc2ccccc2)c1)C(=O)N[C@@H](CCc1ccccc1)C(=O)NCc1ccc(C)cc1`, the inhibition result (in the series listed under Homo sapiens [1]; in series [3]; in series [4]; in series [5]; in [6]; on Trypsin (Homo sapiens)) was “Active” throughout. The inhibition entry (in series [9]; in series [10]; in [12]; in the series listed under Homo sapiens [13]) was “Active” throughout. In addition, the IC50 is more than 20 µM in [2], more than 20 µM in series [8], 0.34 µM in series [11] and 0.074 µM in series [14]. In addition, the CC50 at 72 h in series [7] was found to be 0.22 µM. The same molecule showed an inhibition in the series on HEK293 of 78%.

With `C[C@@H](O)[C@H](NC(=O)c1ccc(OCc2ccccc2)cc1)C(=O)N[C@@H](CCc1ccccc1)C(=O)NCc1cccc(Cl)c1`, the inhibition entry (in the series filed under Homo sapiens [1]; in series [3]; in [4]; in series [5]; in [6]; at Trypsin (Homo sapiens)) was “Active” each time. Besides, the inhibition entry (in series [9]; in series [10]; in series [12]; in the series listed under Homo sapiens [13]) was “Active” each time. Further, the IC50 is more than 20 µM in series [2], more than 20 µM in [8], 15 µM in [11] and 0.21 µM in series [14]. Also, the CC50 at 72 h in series [7] was more than 25 µM. Also, the inhibition in the series on HEK293 stood at 44%.

On to `Cc1ccc(CNC(=O)[C@H](CCc2ccccc2)NC(=O)[C@@H](NC(=O)CCc2ccccc2C)[C@@H](C)O)cc1`, for which the inhibition result (in the series listed under Homo sapiens [1]; in [3]; in [4]; in series [5]; in series [6]; at Trypsin (Homo sapiens)) was “Active” in each case. Also, the inhibition entry (in series [9]; in series [10]; in series [12]; in the series filed under Homo sapiens [13]) was “Active” in each case. In addition, the IC50 was more than 20 µM in series [2], more than 20 µM in series [8], 0.69 µM in series [11] and 0.12 µM in series [14]. In addition, the CC50 at 72 h in series [7] was found to be 2.3 µM. In the series on HEK293, this molecule yielded an inhibition of 80%.

Turning to `C[C@@H](O)[C@H](NC(=O)c1ccc(OCc2ccccc2)cc1)C(=O)N[C@@H](CCc1ccccc1)C(=O)NCc1ccccc1Cl`, the inhibition result (in the series filed under Homo sapiens [1]; in [3]; in [4]; in series [5]; in [6]; at Trypsin (Homo sapiens)) was “Active” throughout. Further, the inhibition entry (in series [9]; in series [10]; in series [12]; in the series filed under Homo sapiens [13]) was “Active” in each case. For the same molecule, the IC50 was more than 20 µM in [2], more than 20 µM in [8], 0.029 µM in series [11] and 0.013 µM in [14]. Besides, in [7], the CC50 at 72 h was 0.29 µM. For the same molecule, the inhibition with HEK293 was determined as 87%.

With `C[C@@H](O)[C@H](NC(=O)c1ccc(OCc2ccccc2)cc1)C(=O)N[C@@H](CCc1ccccc1)C(=O)N(C)Cc1ccccc1`, the inhibition entry (in the series filed under Homo sapiens [1]; in series [3]; in series [4]; in series [5]; in series [6]; on Trypsin (Homo sapiens)) was “Active” throughout. In addition, the inhibition entry (in [9]; in series [10]; in series [12]; in the series filed under Homo sapiens [13]) was “Active” each time. Also, the IC50 was more than 20 µM in [2], more than 20 µM in series [8], 4.4 µM in series [11] and 9.1 µM in series [14]. Further, the CC50 at 72 h in series [7] turned out to be 6.6 µM. The molecule also displayed an inhibition in the series on HEK293 of 86%.

Take `C[C@@H](O)[C@H](NC(=O)c1ccc(OCc2ccccc2)cc1)C(=O)N[C@@H](CCc1ccccc1)C(=O)NCc1ccccc1`: the inhibition result (in the series listed under Homo sapiens [1]; in series [3]; in series [4]; in series [5]; in series [6]; on Trypsin (Homo sapiens)) was “Active” throughout. Further, the inhibition result (in series [9]; in [10]; in [12]; in the series filed under Homo sapiens [13]) was “Active” each time. The IC50 in [2] is more than 20 µM; in series [8] it was more than 20 µM; in series [11], 0.71 µM; in [14] it was 0.068 µM. For the same molecule, the CC50 at 72 h in series [7] was 1.4 µM. In the series with HEK293, the inhibition came to 68%.

Regarding `COc1ccc2c(c1)CC(C(=O)N[C@H](C(=O)N[C@@H](CCc1ccccc1)C(=O)NCc1ccc(C)cc1)[C@@H](C)O)CC2` (stereo partly drawn), the inhibition entry (in the series listed under Homo sapiens [1]; in series [3]; in [4]; in series [5]; in [6]; at Trypsin (Homo sapiens)) was “Active” in each case. Moreover, the inhibition result (in series [9]; in series [10]; in series [12]; in the series listed under Homo sapiens [13]) was “Active” throughout. For the same molecule, the IC50 in series [2] is more than 20 µM; in series [8], more than 20 µM; in [11], 0.095 µM; in [14] it was 0.02 µM. In addition, the CC50 at 72 h in [7] was 2.3 µM. The molecule further returned an inhibition in the series on HEK293 of 89%.
